Measured values reported in ChEMBL document CHEMBL4007469, “Design and synthesis of dalbergin analogues and evaluation of anti-osteoporotic activity” (Bioorg Med Chem Lett, 2017).
Calls of active or inactive are those of the source. The rule behind the calls is not given here.

Columns and labels:
[1] = tested on: Mus musculus; experiment: In vivo induction of osteogenesis in Balb/c mouse assessed as increase in ALP mRNA level in calvaria at 1 mg/kg/day, sc over calvarial surface for 5 consecutive days by RT-PCR method relative to control; format: functional
In short: (§1)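 Three-week-old Balb/c mice (3 per group) injected subcutaneously over the calvarial surface daily for 5 consecutive days at 0.1, 0.5, 1 and 5 mg/kg/day. Calvaria fixed in 4% formaldehyde, paraffin-embedded, H&E-stained; tetracycline and calcein (20 mg/kg each, ip) given for MAR/BFR histomorphometry; calvarial mRNA by RT-PCR. Mean ± SE, three independent experiments, versus untreated.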

[2] = tested on: Mus musculus; experiment: Estrogenic effect in uterine of ovariectomized postmenopausal Balb/c mouse model assessed as total uterine area at 1 mg/kg, po qd via gavage for 6 weeks (reference value: 837.2 +/- 36.09 um2); format: ADME, organism-based; details: in vivo, 1008 h
[3] = tested on: Mus musculus; experiment: Osteogenic activity in Balb/c mouse drill-hole fracture model assessed as increase in Sox9 mRNA level at 1 mg/kg, po qd via gavage for 21 days by RT-PCR method
[4] = tested on: Mus musculus; experiment: Anti-osteoporotic activity in ovariectomized postmenopausal Balb/c mouse model assessed as increase in RunX2 gene expression in femur bone at 1 mg/kg, po qd via gavage for 6 weeks by RT-PCR method; format: functional, organism-based
In short: (§2)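 Eight-week-old female Balb/c mice, ovariectomized and left 6 weeks for osteopenia to develop; groups sham+vehicle, OVx+vehicle, OVx+1.0 mg/kg/day, dosed once daily by oral gavage for 6 weeks in gum acacia/distilled water vehicle. Mice kept at 21°C, 12 h light/dark, chow and water ad libitum. Femoral bone mRNA or serum measured after sacrifice; mean ± SE versus OVx group.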

[5] = tested on: Mus musculus; experiment: Anti-osteoporotic activity in ovariectomized postmenopausal Balb/c mouse model assessed as improvement in micro-artchitectural parameter in tibia by measuring trabecular thickness at 1 mg/kg, po qd via gavage for 6 weeks by micro CT-scan analysis (reference value: 0.0475 +/- 0.0005 millimeter); format: functional
In short: (§3)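 Female Balb/c mice, 8 weeks old, ovariectomized, 6 weeks osteopenia development, then 1.0 mg/kg/day or gum acacia vehicle by oral gavage once daily for 6 weeks (sham, OVx and treated groups). Bones collected after sacrifice for micro-CT of trabecular microarchitecture (BV/TV, Tb.N, Tb.Th, Tb.Sp, SMI) and biomechanical testing of femur and vertebrae (energy, stiffness); mean ± SE versus OVx.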

[6] = tested on: Mus musculus; experiment: Anti-osteoporotic activity in ovariectomized postmenopausal Balb/c mouse model assessed as increase in BMP2 gene expression in femur bone at 1 mg/kg, po qd via gavage for 6 weeks by RT-PCR method; format: functional, organism-based; in short: as §2
[7] = tested on: Mus musculus; experiment: Osteogenic activity in Balb/c mouse drill-hole fracture model assessed as bone volume fraction at 1 mg/kg, po qd via gavage for 21 days by micro-CT method (reference value: 32.924 +/- 3.806%)
[8] = tested on: Mus musculus; experiment: Anti-osteoporotic activity in ovariectomized postmenopausal Balb/c mouse model assessed as increase in OCN gene expression in femur bone at 1 mg/kg, po qd via gavage for 6 weeks by RT-PCR method; format: functional, organism-based; in short: as §2
[9] = tested on: Mus musculus; experiment: Decrease in osteocalcin level in serum of ovariectomized postmenopausal Balb/c mouse model at 1 mg/kg, po qd via gavage for 6 weeks by ELISA; format: functional, organism-based; in short: as §2
[10] = tested on: Mus musculus; experiment: In vivo induction of osteogenesis in Balb/c mouse assessed as bone formation at 0.5 to 1 mg/kg/day, sc over calvarial surface for 5 consecutive days; format: functional, organism-based; in short: as §1
[11] = tested on: Mus musculus; experiment: Anti-osteoporotic activity in ovariectomized postmenopausal Balb/c mouse model assessed as improvement in micro-artchitectural parameter in tibia by measuring trabecular separation at 1 mg/kg, po qd via gavage for 6 weeks by micro CT-scan analysis (reference value: 0.387 +/- 0.038 millimeter); format: functional; in short: as §3
[12] = tested on: Mus musculus; experiment: Estrogenic effect in uterine of ovariectomized postmenopausal Balb/c mouse model assessed as uterine weight at 1 mg/kg, po qd via gavage for 6 weeks (reference value: 0.025 +/- 0.02 mg); format: ADME, organism-based; details: in vivo, 1008 h
[13] = tested on: Mus musculus; experiment: Osteogenic activity in Balb/c mouse drill-hole fracture model assessed as trabecular separation at 1 mg/kg, po qd via gavage for 21 days by micro-CT method (reference value: 0.219 +/- 0.015 millimeter)
[14] = tested on: Mus musculus; experiment: Anti-osteoporotic activity in ovariectomized postmenopausal Balb/c mouse model assessed as micro-artchitectural parameter in vertebrae by measuring bone volume fraction at 1 mg/kg, po qd via gavage for 6 weeks by micro CT-scan analysis (reference value: 13.92 +/-1.66%); format: functional; in short: as §3
[15] = Induction of osteoblast differentiation in mouse calvarial cells assessed as increase in ALP activity using PNPP as substrate after 48 hrs; format: functional, cell-based; details: Calvarial cell
[16] = tested on: Mus musculus; experiment: In vivo induction of osteogenesis in Balb/c mouse assessed as bone formation at 5 mg/kg/day, sc over calvarial surface for 5 consecutive days by hematoxylin and eosin staining based fluorescence microscopic method; format: functional, organism-based; in short: as §1
[17] = tested on: Mus musculus; experiment: Anti-osteoporotic activity in ovariectomized postmenopausal Balb/c mouse model assessed as vertebrae compressive strength by measuring energy at 1 mg/kg, po qd via gavage for 6 weeks by micro CT-scan analysis (reference value: 224.75 +/- 1.06 mJ); format: functional; in short: as §3
[18] = tested on: Mus musculus; experiment: Osteogenic activity in Balb/c mouse drill-hole fracture model assessed as trabecular number at 1 mg/kg, po qd via gavage for 21 days by micro-CT method (reference value: 2.194 +/- 0.265 /millimeter)
[19] = tested on: Mus musculus; experiment: Osteogenic activity in Balb/c mouse drill-hole fracture model assessed as trabecular thickness at 1 mg/kg, po qd via gavage for 21 days by micro-CT method (reference value: 0.111 +/- 0.006 millimeter)
[20] = tested on: Mus musculus; experiment: Estrogenic effect in uterine of ovariectomized postmenopausal Balb/c mouse model assessed as luminal epithelial height at 1 mg/kg, po qd via gavage for 6 weeks (reference value: 0.55 +/- 0.03 umeter); format: ADME, organism-based; details: in vivo, 1008 h
[21] = tested on: Mus musculus; experiment: Anti-osteoporotic activity in ovariectomized postmenopausal Balb/c mouse model assessed as decrease in TRAP mRNA expression at 1 mg/kg, po qd via gavage for 6 weeks by RT-PCR method; format: functional, organism-based; in short: as §2
[22] = Induction of mineralization in mouse calvarial cells assessed as increase in COL1 mRNA expression at 1 pM after 24 hrs by qRT-PCR method relative to control; format: functional, Calvarial cell
In short: (§4)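 Mouse calvarial osteoblasts exposed to 1 pM for 24 h; BMP2, RunX2 and COL1 mRNA by quantitative PCR with GAPDH as internal control. Mean ± SE of three independent experiments versus untreated cells.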

[23] = tested on: Mus musculus; experiment: Anti-osteoporotic activity in ovariectomized postmenopausal Balb/c mouse model assessed as improvement in micro-artchitectural parameter in vertebrae by measuring structural model index at 1 mg/kg, po qd via gavage for 6 weeks by micro CT-scan analysis (reference value: 1.78 +/- 0.08); format: functional; in short: as §3
[24] = Induction of osteoblast differentiation in mouse calvarial cells assessed as increase in BMP2 mRNA expression at 1 pM after 24 hrs by qRT-PCR method relative to control; format: functional, Calvarial cell; in short: as §4

COc1cc2oc(=O)cc(-c3ccccc3)c2cc1OCCCCCN1CCN(C)CC1
fold change (FC) [1]: 5
Activity [2]: 958.6 um2
Activity [3]: Active
Activity [4]: Active
Activity [5]: 0.052 mm
Activity [6]: Active
Activity [7]: 44.359%
Activity [8]: Active
Activity [9]: Active
Activity [10]: Active
Activity [11]: 0.294 mm
Activity [12]: 0.032 mg
Activity [13]: 0.164 mm
Activity [14]: 23.43%
EC50 [15]: 2300 nM
Activity [16]: inactive
Activity [17]: 262.55 mJ
Activity [18]: 3.442 /millimeter
Activity [19]: 0.166 mm
Activity [20]: 0.66 um
Activity [21]: Active
fold change (FC) [22]: 6
Activity_index [23]: 1.07
fold change (FC) [24]: 2
